Experimental data collected from several papers.
Compare with care: the assays were run in different laboratories.
Target: Serine/threonine-protein kinase ULK2 (ULK2, Homo sapiens, UniProt Q8IYT8)
Sequence (Q8IYT8 1-1036, as in one of the studies): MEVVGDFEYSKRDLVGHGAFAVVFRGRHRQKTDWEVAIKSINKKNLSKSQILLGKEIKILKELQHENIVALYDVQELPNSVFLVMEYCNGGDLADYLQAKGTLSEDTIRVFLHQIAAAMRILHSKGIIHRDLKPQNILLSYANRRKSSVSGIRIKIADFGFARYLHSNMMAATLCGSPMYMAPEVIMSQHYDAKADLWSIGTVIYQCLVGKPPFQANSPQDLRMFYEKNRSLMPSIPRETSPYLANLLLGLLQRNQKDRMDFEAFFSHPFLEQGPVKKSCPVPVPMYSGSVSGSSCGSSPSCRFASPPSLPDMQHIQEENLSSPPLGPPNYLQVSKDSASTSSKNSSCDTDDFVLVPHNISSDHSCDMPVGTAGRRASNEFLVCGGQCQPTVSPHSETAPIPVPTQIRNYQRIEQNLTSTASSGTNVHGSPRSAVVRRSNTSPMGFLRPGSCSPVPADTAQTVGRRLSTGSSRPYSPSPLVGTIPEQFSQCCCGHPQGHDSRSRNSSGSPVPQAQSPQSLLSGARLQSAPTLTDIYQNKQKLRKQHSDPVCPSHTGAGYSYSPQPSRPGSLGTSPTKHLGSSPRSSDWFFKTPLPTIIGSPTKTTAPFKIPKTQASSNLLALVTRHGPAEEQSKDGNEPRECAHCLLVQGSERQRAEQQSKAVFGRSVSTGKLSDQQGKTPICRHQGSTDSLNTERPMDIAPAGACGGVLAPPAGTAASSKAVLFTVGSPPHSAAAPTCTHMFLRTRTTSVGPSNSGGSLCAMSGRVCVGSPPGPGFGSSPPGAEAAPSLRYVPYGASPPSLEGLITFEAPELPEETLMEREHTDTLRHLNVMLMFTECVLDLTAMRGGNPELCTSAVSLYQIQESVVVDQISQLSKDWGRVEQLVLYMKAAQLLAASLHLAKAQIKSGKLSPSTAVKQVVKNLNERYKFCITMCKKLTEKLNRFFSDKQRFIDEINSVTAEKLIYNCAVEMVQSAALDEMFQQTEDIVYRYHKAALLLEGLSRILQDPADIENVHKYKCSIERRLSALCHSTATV

C#Cc1n[nH]c2c(-c3cn(C(C)c4ccccn4)c(=O)[nH]c3=O)cc(F)cc12 (stereo not drawn) — inhibition (enzyme activity; inhibitor; 1 µM): 8.6%
COc1ncccc1-c1cnn2ccc(N3CCN(C(=O)OC(C)C)CC3)nc12 — remaining binding (binding; competition with immobilised ligand; 1 µM): 70%
C#Cc1n[nH]c2c(-c3cn([C@@H](C)c4ccccc4)c(=O)[nH]c3=O)cc(F)cc12 — inhibition (enzyme activity; inhibitor; 0.1 µM): -3.5%
Cc1nn(C)cc1-c1nc2c(N3CCN(Cc4ccc(Cl)cc4)CC3)c(Cl)cnc2[nH]1 — remaining binding (binding; competition with immobilised ligand; 1 µM): 100%
CC(C)(C)c1cc(C=C(C#N)C#N)cc(Br)c1O — remaining activity (enzyme activity; inhibitor; 0.5 µM): 103%
COc1cc(Nc2ncc(F)c(Nc3ccc4c(n3)NC(=O)C(C)(C)O4)n2)cc(OC)c1OC — inhibition (binding; 10 µM): 100%
Cn1cncc1[C@](O)(COc1ccc(C#N)cc1-c1ccc(OC(F)(F)F)cc1)c1ccc(C#N)cc1 — remaining binding (cell-free assay; competition with immobilised ligand; 1 µM): 100%
Nc1ncc(-c2nc(N3CCOCC3)nc(N3CCOCC3)n2)c(C(F)F)n1 — remaining binding (binding; competition with immobilised ligand; 10 µM): 72%
O=c1[nH]c2ccccc2n1C1CCN(Cc2ccc(-c3[nH]c4cc5ncnc5cc4nc3-c3ccccc3)cc2)CC1 — remaining signal (cell-free assay; 0.5 µM): 106%
